Where a chain is given by its changes, count along the chain named.
How the values were obtained:
Assay in all cases: fluorescence-binding assay
[1] = molecular target: T1, JHAMT2-D^92A (Bombyx mori, UniProt A0A8M0FGR8, D92A)
T1 sequence (A0A8M0FGR8 1-267 D92A): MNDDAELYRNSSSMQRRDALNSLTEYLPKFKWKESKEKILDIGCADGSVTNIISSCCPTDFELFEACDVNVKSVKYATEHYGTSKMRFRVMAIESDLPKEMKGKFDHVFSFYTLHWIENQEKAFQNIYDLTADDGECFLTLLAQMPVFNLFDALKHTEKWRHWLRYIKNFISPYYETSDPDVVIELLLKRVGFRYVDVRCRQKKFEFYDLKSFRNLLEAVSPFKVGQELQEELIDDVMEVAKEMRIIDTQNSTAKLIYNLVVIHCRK
Outline: (§1)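 Intrinsic tryptophan fluorescence quenching used 2 μM recombinant B. mori JHAMT (wild type or point mutant) in 20 mM Tris-HCl pH 8.0, 200 mM NaCl, equilibrated 2 min at 25 °C. Ligand was titrated at final 0–1.5 mM SAM (cofactor binding) or 0–0.1 mM FA (substrate binding). Excitation was 280 nm with emission recorded 300–450 nm. Kd was fitted from quenching data as mean ± s.d. of n = 3.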

[2] = molecular target: T2, JHAMT1-T^112A (Bombyx mori, UniProt Q767F1, T112A)
T2 sequence (Q767F1 1-278 T112A): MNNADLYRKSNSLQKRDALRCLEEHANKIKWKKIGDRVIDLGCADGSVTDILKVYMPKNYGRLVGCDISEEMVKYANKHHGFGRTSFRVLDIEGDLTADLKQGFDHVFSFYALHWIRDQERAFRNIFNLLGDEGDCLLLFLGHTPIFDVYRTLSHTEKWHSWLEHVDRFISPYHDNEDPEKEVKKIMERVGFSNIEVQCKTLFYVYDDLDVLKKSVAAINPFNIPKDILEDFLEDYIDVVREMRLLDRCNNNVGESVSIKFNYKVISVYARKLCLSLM
Outline: as §1

[3] = molecular target: T3, JHAMT1-D^91A (Bombyx mori, UniProt Q767F1, D91A)
T3 sequence (Q767F1 1-278 D91A): T2 sequence (Q767F1 1-278 T112A) with D91A, A112T
Outline: as §1

[4] = molecular target: T4, JHAMT2-T^113A (Bombyx mori, UniProt A0A8M0FGR8, T113A)
T4 sequence (A0A8M0FGR8 1-267 T113A): T1 sequence (A0A8M0FGR8 1-267 D92A) with A92D, T113A
Outline: as §1

[5] = molecular target: T5, JHAMT1 (Bombyx mori, UniProt Q767F1)
T5 sequence (Q767F1 1-278): T2 sequence (Q767F1 1-278 T112A) with A112T
Outline: as §1

[6] = molecular target: T6, JHAMT2 (Bombyx mori, UniProt A0A8M0FGR8)
T6 sequence (A0A8M0FGR8 1-267): T1 sequence (A0A8M0FGR8 1-267 D92A) with A92D
Outline: as §1

## C[S+](CC[C@H](N)C(=O)[O-])C[C@H]1O[C@@H](n2cnc3c(N)ncnc32)[C@H](O)[C@@H]1O (stereo partly drawn) [SAM, S-adenosyl-L-methionine]
[1]
  Kd: 261 ± 18.1 µM
[2]
  Kd: 191 ± 12.7 µM
[3]
  Kd: 229 ± 18.1 µM
[4]
  Kd: 144 ± 9.91 µM
[5]
  Kd: 38.7 ± 3.42 µM
[6]
  Kd: 42.6 ± 5.83 µM
